The source of these data is ChEMBL document CHEMBL1629705, “PSI-7851, a pronucleotide of beta-D-2'-deoxy-2'-fluoro-2'-C-methyluridine monophosphate, is a potent and pan-genotype inhibitor of hepatitis C virus replication” (Antimicrob Agents Chemother, 2010).

The test system of experiment [1] is Hepatitis C virus. As to the kind of experiment: Antiviral activity against Hepatitis C virus assessed as clearance of HCV from replicon cells at 2 uM. The note with it: Hepacivirus hominis. The format is functional, organism-based. A digest of the protocol:
(§1)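 ET-lunet replicon cells, 1 × 10^5/well, no G418, with compound at 0.1, 1 or 2 μM (final DMSO 0.5%). Passaged 1:3 or 1:4 every 3–4 days for 3 weeks with fresh compound, then 3 more weeks with 0.25 mg/ml G418 and no inhibitor. HCV RNA by RT-PCR normalized to rRNA (ΔΔCt vs DMSO) at each passage. Crystal violet colony staining at 6 weeks.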
On the technique in general: Replicon systems follow genome replication, usually without infectious particles.

Experiment [2] deals with Hepatitis C virus. As to the kind of experiment: Antiviral activity against Hepatitis C virus assessed as inhibition of viral rebound at 0.1 uM after 3 weeks in presence of G418. In kind it is functional, organism-based. The conditions noted are these: Hepacivirus hominis. An outline of the steps: (§2)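 ET-lunet replicon cells seeded at 1 × 10^5/well without G418, treated at 0.1, 1 or 2 μM (final DMSO 0.5%). Passaged 1:3–1:4 every 3–4 days for 3 weeks with fresh compound. Then compound withdrawn and cells grown 3 more weeks in 0.25 mg/ml G418. HCV RNA by RT-PCR (ΔΔCt vs rRNA and DMSO controls, log change). Colonies fixed in formaldehyde and stained with crystal violet at 6 weeks.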

For experiment [3], the system named is Hepatitis C virus. Briefly: Antiviral activity against Hepatitis C virus. The format is functional, organism-based, Hepacivirus hominis.
Experiment [4] concerns Hepatitis C virus. As to the kind of experiment: Antiviral activity against Hepatitis C virus assessed as log reduction in viral RNA at 0.1 uM after 3 weeks. The format is functional, Hepacivirus hominis. An outline of the steps: as §2
Experiment [5] has as its system Hepatitis C virus. As to the kind of experiment: Antiviral activity against Hepatitis C virus assessed as clearance of HCV from replicon cells at 1 uM. The format is functional, organism-based. The conditions noted are these: Hepacivirus hominis. An outline of the steps:
as §1

Experiment [6] concerns Hepatitis C virus. Briefly: Antiviral activity against Hepatitis C virus assessed as inhibition of viral rebound at 1 uM after 3 weeks in presence of G418. In kind it is functional, organism-based. The conditions noted are these: Hepacivirus hominis. A digest of the protocol:
as §1

Experiment [7] concerns Hepatitis C virus. Briefly: Antiviral activity against Hepatitis C virus assessed as inhibition of viral rebound at 2 uM after 3 weeks in presence of G418. The note with it: Hepacivirus hominis. The format is functional, organism-based. An outline of the steps: as §1
The test system of experiment [8] is Hepatitis C virus. Briefly: Antiviral activity against Hepatitis C virus isolate Con1 infected in human HuH-7 cells assessed as inhibition of viral RNA replication after 4 days by luciferase reporter gene assay. The format is functional, Hepacivirus hominis. The conditions noted are these: Con1, Huh-7, 96 h. An outline of the steps: (§3)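 Genotype 1b Con1 subgenomic replicon cells (ET-lunet, 3,000 cells/well, firefly luciferase ET replicon; clone A, 1,500 cells/well) incubated 4 days with serially diluted compound. Replication read by luciferase luminescence and/or real-time RT-PCR.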
In general terms: In a reporter assay the amount or activity of a reporter protein is the signal.

Experiment [9] deals with Hepatitis C virus. As to the kind of experiment: Antiviral activity against Hepatitis C virus Con1 infected in human lunet cells assessed as inhibition of viral RNA replication after 4 days by luciferase reporter gene assay. In kind it is functional, organism-based, Hepacivirus hominis. The note with it: 96 h. A digest of the protocol: as §3
The test system of experiment [10] is Hepatitis C virus. As to the kind of experiment: Antiviral activity against Hepatitis C virus harboring NS5B polymerase S96T/N142T mutant gene infected in human […] cells by luciferase-based replicon assay. In kind it is functional, Hepacivirus hominis. A digest of the protocol:
(§4)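 ET-lunet cells with the ET genotype 1b replicon, wild-type or S96T/N142T (ET replicon with these mutations electroporated into Lunet cells, selected in 0.2 mg/ml G418). 3,000 cells/well, 4 days with serially diluted compound. Firefly luciferase luminescence read-out; EC90 from dose–response.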

Experiment [11] deals with Hepatitis C virus. Briefly: Antiviral activity against Hepatitis C virus harboring wild-type NS5B infected in human lunet cells by luciferase-based replicon assay. In kind it is functional, Hepacivirus hominis. An outline of the steps:
as §4

For experiment [12], the system named is Hepatitis C virus. Briefly: Antiviral activity against Hepatitis C virus harboring wild-type NS5B infected in human HuH7 cells by luciferase-based replicon assay. The format is functional, Hepacivirus hominis. The conditions noted are these: Huh-7.
The test system of experiment [13] is Hepatitis C virus. As to the kind of experiment: Antiviral activity against Hepatitis C virus harboring NS5B polymerase S96T mutant gene infected in human lunet cells by luciferase-based replicon assay. In kind it is functional, Hepacivirus hominis. A digest of the protocol: as §4
The subject of experiment [14] is Hepatitis C virus. As to the kind of experiment: Selectivity ratio of EC90 for Hepatitis C virus harboring NS5B polymerase S96T mutant gene to EC90 for HCV harboring wild type NS5B polymerase. In kind it is functional, Hepacivirus hominis.
In experiment [15] the test system is Hepatitis C virus. As to the kind of experiment: Antiviral activity against Hepatitis C virus harboring NS5B polymerase S282T mutant gene infected in human HuH7 cells by luciferase-based replicon assay. In kind it is functional, Hepacivirus hominis. The note with it: Huh-7.
The subject of experiment [16] is Hepatitis C virus. As to the kind of experiment: Selectivity ratio of EC90 for Hepatitis C virus harboring NS5B polymerase S282T mutant gene to EC90 for Hepatitis C virus harboring wild-type NS5B polymerase. In kind it is functional, Hepacivirus hominis. An outline of the steps:
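Clone A genotype 1b (Con1) replicon cells, wild-type or S282T mutant (selected with 2′-C-methyladenosine). 1,500 cells/well, 4 days with serially diluted compound. HCV RNA by real-time RT-PCR; EC90 from dose–response.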

Experiment [17] deals with T1, DNA-directed RNA polymerase II subunit RPB1 (Homo sapiens, UniProt P24928). As to the kind of experiment: Inhibition of human RNA polymerase 2. An outline of the steps:
(§5)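 In vitro transcription by HeLa nuclear extract from CMV immediate-early promoter DNA. Mix: 400 μM ATP, CTP and UTP, 16 μM GTP, [α-32P]GTP, 3 mM MgCl2, in 20 mM HEPES pH 7.9 buffer with KCl, EDTA, DTT and glycerol. Inhibitor up to 1 mM. 30°C for 60 min. RNA purified, run on 6% sequencing gel and quantified by phosphorimager.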

The target in experiment [18] is T1, DNA-directed RNA polymerase II subunit RPB1. As to the kind of experiment: Inhibition of human RNA polymerase 2 assessed as synthesis of RNA products at 1 uM. An outline of the steps: as §5
Experiment [19] shares this target. Briefly: Inhibition of human RNA polymerase 2 assessed as synthesis of RNA products at 500 uM. An outline of the steps:
as §5

The target of experiment [20] is T2, DNA polymerase subunit gamma-1 (Homo sapiens, UniProt P54098).
T2 sequence (P54098 whole entry): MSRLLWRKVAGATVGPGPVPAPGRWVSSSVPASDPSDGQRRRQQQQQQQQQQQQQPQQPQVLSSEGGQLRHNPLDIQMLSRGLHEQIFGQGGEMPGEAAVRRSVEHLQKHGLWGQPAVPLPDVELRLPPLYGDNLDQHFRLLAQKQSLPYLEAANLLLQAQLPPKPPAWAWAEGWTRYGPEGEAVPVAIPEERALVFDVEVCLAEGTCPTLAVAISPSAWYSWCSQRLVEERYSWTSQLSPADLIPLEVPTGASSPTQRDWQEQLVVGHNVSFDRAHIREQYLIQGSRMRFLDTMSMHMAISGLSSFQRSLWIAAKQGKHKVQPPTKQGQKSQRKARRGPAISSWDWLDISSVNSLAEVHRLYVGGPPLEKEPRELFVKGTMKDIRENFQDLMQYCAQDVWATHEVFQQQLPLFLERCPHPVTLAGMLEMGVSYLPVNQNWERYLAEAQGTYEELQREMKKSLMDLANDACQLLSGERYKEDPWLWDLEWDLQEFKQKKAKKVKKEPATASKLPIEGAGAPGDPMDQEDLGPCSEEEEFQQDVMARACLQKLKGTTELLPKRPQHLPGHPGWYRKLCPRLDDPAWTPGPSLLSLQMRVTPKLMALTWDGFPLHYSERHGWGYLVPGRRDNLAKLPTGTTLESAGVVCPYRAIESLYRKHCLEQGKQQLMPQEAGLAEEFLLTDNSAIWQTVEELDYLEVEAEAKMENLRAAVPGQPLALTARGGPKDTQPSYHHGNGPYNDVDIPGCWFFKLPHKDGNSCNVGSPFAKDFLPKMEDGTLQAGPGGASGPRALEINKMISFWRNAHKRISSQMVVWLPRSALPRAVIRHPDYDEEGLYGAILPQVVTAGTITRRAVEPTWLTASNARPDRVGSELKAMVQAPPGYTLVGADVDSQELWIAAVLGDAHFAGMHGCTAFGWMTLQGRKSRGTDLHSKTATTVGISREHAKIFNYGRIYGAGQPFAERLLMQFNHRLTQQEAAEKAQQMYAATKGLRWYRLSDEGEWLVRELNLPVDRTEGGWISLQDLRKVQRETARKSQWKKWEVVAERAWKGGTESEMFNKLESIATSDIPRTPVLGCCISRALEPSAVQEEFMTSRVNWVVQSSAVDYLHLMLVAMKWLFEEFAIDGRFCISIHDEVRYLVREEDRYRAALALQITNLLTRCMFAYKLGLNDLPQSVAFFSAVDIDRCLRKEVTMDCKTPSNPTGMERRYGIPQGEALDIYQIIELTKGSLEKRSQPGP
As to the kind of experiment: Inhibition of human DNA polymerase gamma assessed as incorporation of [alpha-32P]dCTP up to 1mM preincubated for 30 mins by whatman DE81 paper binding assay. An outline of the steps:
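Human DNA polymerase α (20 μg/ml) or γ (50 μg/ml) in 50 mM Tris pH 7.5, 50 mM NaCl, activated calf thymus DNA, 20 μM each dNTP, [α-32P]dCTP, 5 mM MgCl2. Nucleotide inhibitor up to 1 mM. 37°C, quenched with EDTA at 30 min. Product measured by DE81 paper binding; IC50 by nonlinear fit.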

For experiment [21], the target named is DNA polymerase beta (Homo sapiens, UniProt P06746). As to the kind of experiment: Inhibition of human DNA polymerase beta assessed as incorporation of [alpha-32P]dCTP up to 1mM preincubated for 30 mins by whatman DE81 paper binding assay. A digest of the protocol:
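Human DNA polymerase β at 18 μg/ml final, in 50 mM Tris pH 7.5, 50 mM NaCl, 5 mM MgCl2, activated calf thymus DNA and 20 μM each dNTP with [α-32P]dCTP. Triphosphate up to 1 mM. 37°C, stopped at 30 min with EDTA. Products quantified by DE81 paper binding; IC50 by nonlinear fit.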

pEC50, pIC50: −log10 of the molar value. Calls of active or inactive are those of the source. The rule behind the calls is not given here.

As a reminder, the pEC50 is −log10 of the EC50, conventionally taken in molar units. Turning to `CC(C)CCn1c(=O)c(C2=NS(=O)(=O)c3cc(N(C)S(C)(=O)=O)ccc3N2)c(O)c2cccn21`, the result in experiment [1], in experiment [2], in experiment [5] and in [6] was inactive. In addition, the pEC50 in [3] is 6.96. For the same molecule, the FC in [4] came to 0.69. Moreover, the outcome in [7] was Active.
By EC90 is commonly meant the concentration needed for an effect of 90%. With `C[C@@]1(F)[C@H](O)[C@@H](CO)O[C@H]1n1ccc(N)nc1=O`, the EC90 in experiment [8] worked out at 0.45 µM. Besides, in [9], the pEC50 is 7.12 and the EC90 was found to be 0.52 µM.
`[N-]=[N+]=N[C@]1(CO)O[C@@H](n2ccc(N)nc2=O)[C@H](O)[C@@H]1O` [4'-AZIDOCYTIDINE]: the EC90 in experiment [10] was 80.1 µM; in experiment [11], 17 µM; in experiment [12], 18.6 µM; in [13] it was 80.1 µM; in experiment [15], 24.9 µM. Also, the Selectivity ratio in experiment [14] amounted to 4.7; in [16] it was 1.3.
In general, pIC50 refers to −log10 of the IC50, conventionally taken in molar units. As a reminder, the inhibition is how much of the control response was suppressed. On to `Nc1ccn([C@@H]2O[C@H](COP(=O)(O)OP(=O)(O)OP(=O)(O)O)C[C@H]2O)c(=O)n1`, for which, in experiment [17], the pIC50 was below 3.30. Also, the inhibition result in experiment [18] was “Active”. The inhibition in experiment [19] is 67%.
In the case of `C[C@@]1(CO)[C@H](O)CC[C@@]2(C)[C@H]1CC[C@H]1C[C@@H]3C[C@@]12CC[C@]3(O)CO` [APHIDICOLIN], the pIC50 in experiment [20] and in experiment [21] was below 4.00 throughout.
